Experimental data: ChEMBL document CHEMBL4725317 (Bioorg Med Chem Lett, 2020)
One block for each molecule: values may come before it.

Key:
[1] = Stability of compound in human liver microsomes assessed as parent compound remaining at 1 uM measured at 10 mins in presence of NADPH; type: ADME, Microsome; settings: for remaining at 10 min, 1 µM: liver microsomes, read-out: Stabilty
Method in brief: (§1)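 Test compound at 1 μM with human, mouse or rat liver microsomes (0.5 mg/ml protein) plus NADPH cofactor; final solvents 0.01% DMSO, 0.05% acetonitrile; percent parent remaining at 10 min. Verapamil, cerivastatin and warfarin as positive controls. SD given when multiple batches were tested.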

[2] = Stability of compound in rat liver microsomes assessed as parent compound remaining at 1 uM measured at 10 mins in presence of NADPH; type: ADME, Microsome; settings: for remaining at 10 min, 1 µM: liver microsomes, read-out: Stabilty; method in brief: as §1
[3] = Stability of compound in mouse liver microsomes assessed as parent compound remaining at 1 uM measured at 10 mins in presence of NADPH; type: ADME, Microsome; settings: read-out: Stabilty; method in brief: as §1
[4] = target: T1, Sodium/glucose cotransporter 2 (Homo sapiens) (UniProt P31639); assay: Inhibition of human SGLT2 expressed in CHO cells assessed as reduction in [14C]-methyl-alpha -D-glucopyranoside accumulation at 0.3 uM relative to control; type: cell-based
T1 sequence (whole entry): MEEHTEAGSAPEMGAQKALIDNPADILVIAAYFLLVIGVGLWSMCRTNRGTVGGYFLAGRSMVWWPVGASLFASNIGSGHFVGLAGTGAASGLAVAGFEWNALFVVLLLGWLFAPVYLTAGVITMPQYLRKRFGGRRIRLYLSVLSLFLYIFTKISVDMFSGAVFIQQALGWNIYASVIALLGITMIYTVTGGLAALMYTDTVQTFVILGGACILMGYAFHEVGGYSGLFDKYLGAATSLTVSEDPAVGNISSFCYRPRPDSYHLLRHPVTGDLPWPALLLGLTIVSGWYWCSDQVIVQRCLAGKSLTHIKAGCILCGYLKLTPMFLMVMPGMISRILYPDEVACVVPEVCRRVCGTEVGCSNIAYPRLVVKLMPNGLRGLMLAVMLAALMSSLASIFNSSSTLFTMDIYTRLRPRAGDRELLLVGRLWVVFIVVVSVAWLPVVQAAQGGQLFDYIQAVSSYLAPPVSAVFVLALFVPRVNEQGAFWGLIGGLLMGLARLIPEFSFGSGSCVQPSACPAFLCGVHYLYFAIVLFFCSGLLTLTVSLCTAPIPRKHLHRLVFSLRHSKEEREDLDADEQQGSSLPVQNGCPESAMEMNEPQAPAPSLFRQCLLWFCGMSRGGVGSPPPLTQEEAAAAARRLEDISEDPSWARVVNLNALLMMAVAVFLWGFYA
Method in brief: (§2)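 CHO cells expressing human SGLT1 or SGLT2; inhibition of [14C]methyl D-glucopyranoside (AMG) accumulation measured with test compound at 0.3 μM.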

[5] = target: T2, Sodium/glucose cotransporter 1 (Homo sapiens) (UniProt P13866); assay: Inhibition of human SGLT1 expressed in CHO cells assessed as reduction in [14C]-methyl-alpha -D-glucopyranoside accumulation at 0.3 uM relative to control; type: cell-based; method in brief: as §2
T2 sequence (whole entry): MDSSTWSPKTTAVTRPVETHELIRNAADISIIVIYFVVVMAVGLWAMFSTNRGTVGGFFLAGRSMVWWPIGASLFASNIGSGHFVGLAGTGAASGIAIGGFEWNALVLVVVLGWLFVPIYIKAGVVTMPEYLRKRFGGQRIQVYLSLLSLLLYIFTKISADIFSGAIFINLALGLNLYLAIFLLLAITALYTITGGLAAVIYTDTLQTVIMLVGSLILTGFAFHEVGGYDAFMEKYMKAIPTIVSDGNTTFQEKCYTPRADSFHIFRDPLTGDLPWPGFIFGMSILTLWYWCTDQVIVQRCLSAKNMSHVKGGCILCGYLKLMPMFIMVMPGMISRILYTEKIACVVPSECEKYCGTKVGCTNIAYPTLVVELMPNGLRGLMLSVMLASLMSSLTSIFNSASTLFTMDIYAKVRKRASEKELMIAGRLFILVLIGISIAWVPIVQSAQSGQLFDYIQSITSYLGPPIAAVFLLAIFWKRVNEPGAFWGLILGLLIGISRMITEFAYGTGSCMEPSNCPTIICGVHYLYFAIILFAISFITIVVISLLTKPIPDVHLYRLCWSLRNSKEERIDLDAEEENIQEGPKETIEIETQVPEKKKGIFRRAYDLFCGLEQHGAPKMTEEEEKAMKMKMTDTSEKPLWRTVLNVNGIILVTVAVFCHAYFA

[6] = AUC (0 to infinity) in Sprague-Dawley rat at 2 mg/kg, iv or 10 mg/kg, po; type: ADME, organism-based; parameters: dose 10 mg/kg; settings: in vivo
Method in brief: (§3)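 Male Sprague Dawley rats dosed 2 mg/kg IV (vehicle 20% HPbCD) or 10 mg/kg PO (vehicle 0.5% Methocel); pharmacokinetic parameters derived from plasma exposure.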

[7] = Cmax in Sprague-Dawley rat at 2 mg/kg, iv or 10 mg/kg, po; type: ADME, organism-based; parameters: dose 10 mg/kg; settings: in vivo; method in brief: as §3
Rattus norvegicus [8] = assay: Hypoglycemic activity in overnight fasted Sprague-Dawley rat assessed as percent reduction in blood glucose AUC at 10 mg/kg, po measured after 4 hrs post glucose challenge by OGTT relative to control; type: functional; parameters: scale not given: the % may be the effect or the level left
Method in brief: (§4)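 Overnight-fasted SD rats dosed orally at 1 or 10 mg/kg in 0.5% Methocel (vehicle controls) 60 min before oral glucose challenge. […] N=8 per group; mean ± SEM; one-way ANOVA-Dunnett.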

[9] = Half life in human liver microsomes at 1 uM measured at 10 mins in presence of NADPH; type: ADME, Microsome
Rattus norvegicus [10] = assay: Hypoglycemic activity in overnight fasted Sprague-Dawley rat assessed as percent reduction in blood glucose AUC at 1 mg/kg, po measured after 4 hrs post glucose challenge by OGTT relative to control; type: functional; parameters: scale not given: the % may be the effect or the level left; method in brief: as §4
[11] = In vivo inhibition of SGLT2 in overnight fasted Sprague-Dawley rat assessed as amount of urinary glucose excretion assessed per 4 hrs at 10 mg/kg, po; type: functional; method in brief: as §4
[12] = Clearance in Sprague-Dawley rat at 2 mg/kg, iv or 10 mg/kg, po; type: ADME, organism-based; settings: in vivo; method in brief: as §3
[13] = Volume of distribution at steady state in Sprague-Dawley rat at 2 mg/kg, iv or 10 mg/kg, po; type: ADME, organism-based; settings: in vivo, read-out: Vdss; method in brief: as §3
[14] = Oral bioavailability in Sprague-Dawley rat at 10 mg/kg; type: ADME, organism-based; settings: in vivo; method in brief: as §3
[15] = Tmax in Sprague-Dawley rat at 2 mg/kg, iv or 10 mg/kg, po; type: ADME, organism-based; settings: in vivo; method in brief: as §3
[16] = Half life in Sprague-Dawley rat at 2 mg/kg, iv; type: ADME, organism-based; settings: in vivo; method in brief: as §3
[17] = In vivo inhibition of SGLT1 in overnight fasted Sprague-Dawley rat assessed as amount of urinary glucose excretion assessed per 4 hrs at 1 mg/kg, po; type: functional; method in brief: as §4

remaining at 10 min, 1 µM [1]: 65% | Stabilty ([2]; microsomes, 10 min, 1 µM): 123% | remaining at 10 min, 1 µM [3]: 37%
SMILES: COc1cc(Cl)c(Cc2cc3ccccc3s2)cc1[C@@H]1O[C@H](CO)C(F)(F)[C@H](O)[C@H]1O

remaining at 10 min, 1 µM [1]: 74% | remaining at 10 min, 1 µM [2]: 56% | remaining at 10 min, 1 µM [3]: 96%
SMILES: C[C@]1(F)[C@H](O)[C@@H](O)[C@H](c2cc(Cc3ccc4c(c3)OCCO4)c(Cl)cc2O)O[C@@H]1CO

remaining at 10 min, 1 µM [1]: 103% | remaining at 10 min, 1 µM [2]: 98% | remaining at 10 min, 1 µM [3]: 111%
SMILES: COc1cc(O)c([C@@H]2O[C@H](CO)C(F)(F)[C@H](O)[C@H]2O)cc1Cc1cc2ccccc2s1

inhibition [4]: 67% | inhibition [5]: 31%
SMILES: COc1cc(O)c([C@@H]2O[C@H](CO)[C@@](C)(F)[C@H](O)[C@H]2O)cc1Cc1ccc2c(c1)CCCO2

inhibition [4]: 78% | inhibition [5]: 37%
SMILES: COc1cc(Cl)c(Cc2ccc3c(c2)OCCO3)cc1[C@@H]1O[C@H](CO)C(F)(F)[C@H](O)[C@H]1O

remaining at 10 min, 1 µM [1]: 99% | remaining at 10 min, 1 µM [2]: 26% | remaining at 10 min, 1 µM [3]: 97%
SMILES: COc1cc(O)c([C@@H]2O[C@H](CO)C(F)(F)[C@H](O)[C@H]2O)cc1Cc1ccc2c(c1)OCCO2

Stabilty ([1]; microsomes, 10 min, 1 µM): 120% | AUC(0-inf) [6]: 18600 ng·h/mL | Cmax [7]: 5240 ng/mL | t1/2 [9]: > 3 h | remaining at 10 min, 1 µM [2]: 94% | remaining at 10 min, 1 µM [3]: 106% | clearance [12]: 3.92 mL/min/kg | Vd [13]: 0.91 L/kg | bioavailability [14]: 46.8% | Tmax [15]: 0.31 h | half-life [16]: 3.71 h
SMILES: OC[C@H]1O[C@@H](c2cc(Cc3cc4ccccc4s3)c(Cl)cc2O)[C@H](O)[C@@H](O)C1(F)F
Activity (Rattus norvegicus [8]): 41.4% | Activity (Rattus norvegicus [10]): 16% | Activity [11]: 0.005 g | Activity [17]: 0.001 g
